Source: ChEMBL document CHEMBL1156978, “Improving binding specificity of pharmacological chaperones that target mutant superoxide dismutase-1 linked to familial amyotrophic lateral sclerosis using computational methods” (J Med Chem, 2010)
Activity calls are given as the source filed them. The rule behind the calls is not given here.

Legend:
Homo sapiens [1] = species on record: Homo sapiens; assay: Inhibition of human GST-SOD1 A4V mutant aggregation expressed in Escherichia coli Rosetta assessed as dimeric enzyme level at 20 uM […]
In short: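 Metal-free SOD-1 A4V apoprotein (25μM) preincubated with increasing compound concentrations, 37°C, 15 min, then 5mM EDTA added and aggregation run 4 hrs at 37°C. Dimer measured by size exclusion chromatography peak area; percentage inhibition calculated against untreated A4V.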

Homo sapiens [2] = species on record: Homo sapiens; assay: Inhibition of human GST-SOD1 A4V and N53A mutant aggregation expressed in Escherichia coli Rosetta assessed as dimeric enzyme level at 75 uM by […]
In short: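 Metal-free SOD-1 mutant prepared by dialysis against acetate pH 3.8/10mM EDTA, then pH 5.5/100mM NaCl; chelex-treated buffers, plastic tubes. Dimer purified on Superdex 75. Apoprotein 25μM preincubated with compound 75μM, 37°C, 15 min; aggregation started with 5mM EDTA at 37°C. Aliquots analysed by Superdex 200 gel filtration in TBS pH 7.4 (220/276 nm); dimer estimated from peak area.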

Homo sapiens [3] = species on record: Homo sapiens; assay: Inhibition of human GST-SOD1 A4V mutant aggregation expressed in Escherichia coli Rosetta assessed as dimeric enzyme level at 75 uM by […]
[4] = target: Superoxide dismutase [Cu-Zn] (Homo sapiens) (UniProt P00441); assay: Binding affinity to human GST-SOD1 expressed in Escherichia coli Rosetta at 100 uM in presence of human plasma by reverse phase HPLC analysis; type: cell-free
Chain of Superoxide dismutase [Cu-Zn] (Homo sapiens) (P00441 whole entry, the tested form may be a part): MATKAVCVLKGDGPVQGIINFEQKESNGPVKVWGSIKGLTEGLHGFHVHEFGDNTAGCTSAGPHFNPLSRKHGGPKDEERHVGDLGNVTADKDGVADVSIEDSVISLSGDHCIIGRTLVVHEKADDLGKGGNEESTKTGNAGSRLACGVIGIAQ
In short: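 GST-SOD-1 fusion (final 75μM) added to 1 ml human blood plasma with compound at 100μM; shaken 60 rpm, 4°C, 24 h. Complex captured on glutathione-sepharose (4°C, 1 h), compound released with 5% TFA and quantified by C18 reverse-phase HPLC (40-100% acetonitrile/0.2% TFA gradient, 20 min). Buffer-only control taken as theoretical maximum for relative binding; GST tag alone as control.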

Row | Compound | Activity (Homo sapiens [1]) | Activity (Homo sapiens [2]) | Activity (Homo sapiens [3]) | Activity [4]
1 | O=c1cc(Nc2ccc(Cl)cc2F)[nH]c(=O)[nH]1 |  |  |  | inactive
2 | O=c1[nH]nc(SCc2ccccc2)c(=O)[nH]1 | Active | inactive | Active | inactive
3 | O=c1cc(Nc2ccc3ccccc3c2)[nH]c(=O)[nH]1 |  |  | Active | inactive

Further lines, results first:

Row | Activity (Homo sapiens [1]) | Activity (Homo sapiens [2]) | Activity (Homo sapiens [3]) | Activity [4] | Compound
4 | Active | inactive |  |  | O=c1[nH]cc(CSc2n[nH]c(=O)[nH]c2=O)c(=O)[nH]1
5 |  |  | Active | inactive | O=c1[nH]nc(SCc2ccccc2Cl)c(=O)[nH]1
6 |  |  | Active | inactive | O=c1[nH]nc(SCc2c(F)cccc2Cl)c(=O)[nH]1
